Assay results: ChEMBL document CHEMBL1153886, “Synthesis, analgesic and anti-inflammatory activities of novel 3-(4-acetamido-benzyl)-5-substituted-1,2,4-oxadiazoles” (2009)

Legend:
Format in all cases: functional
Mus musculus [1] = assay: Analgesic activity in C57BL/6 mouse assessed as decrease in acetic acid-induced writhing at 100 mg/kg, po administered 1 hr before acetic acid challenge measured during 30 mins of acetic acid challenge relative to control; parameters: scale not given: the % may be the effect or the level left
How it was run: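 Male C57BL/6 mice given 100 mg/kg orally (suspension in 5% carboxymethylcellulose) 1 h before i.p. injection of 0.25 ml 0.6% v/v acetic acid. Writhes counted over 30 min after injection. Percent inhibition calculated against mean writhing count of the control group; diclofenac sodium 100 mg/kg p.o. as standard.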

Mus musculus [2] = assay: Antiinflammatory activity against carrageenan-induced paw edema in C57BL/6 mouse assessed as inhibition of paw edema at 100 mg/kg, po administered 1 hr before carrageenan challenge measured 4 hrs after carrageenan challenge relative to control
How it was run: (§1)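 Male C57BL/6 mice dosed orally at 100 mg/kg as a suspension in 5% carboxymethylcellulose 1 h before challenge. 0.05 ml of 1% w/v carrageenan in 0.9% sterile saline injected subcutaneously into right hind paw plantar region under light anaesthesia. Paw volume by digital plethysmometry immediately and 4 h later. Percent inhibition ± SEM vs vehicle group; diclofenac sodium 100 mg/kg p.o. as standard.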

Mus musculus [3] = assay: Antiinflammatory activity against carrageenan-induced paw edema in C57BL/6 mouse assessed as increase in paw volume at 100 mg/kg, po administered 1 hr before carrageenan challenge measured 4 hrs after carrageenan challenge relative to control; how it was run: as §1

| SMILES | Activity (Mus musculus [1]) [%] | inhibition in vivo at 100 mg/kg (Mus musculus [2]) [%] | Activity (Mus musculus [3]) [%] |
| --- | --- | --- | --- |
| CC(=O)Nc1ccc(Cc2noc(CCC(=O)O)n2)cc1 | 46.43 | 75.3 | 18 |
| CC(=O)Nc1ccc(Cc2noc(CCC(=O)Nc3ccc(F)cc3F)n2)cc1 | -0.6 | 52 | 34 |
| COc1ccc(NC(=O)CCc2nc(Cc3ccc(NC(C)=O)cc3)no2)cc1 | 67.26 | 49.3 | 37 |
| CC(=O)Nc1ccc(Cc2noc(CCC(=O)Nc3ccccc3F)n2)cc1 | -23.21 | 67.1 | 24 |
| CC(=O)Nc1ccc(Cc2noc(CCC(=O)Nc3ccccc3)n2)cc1 | -13.1 | 34.2 | 48 |
| COc1cccc(NC(=O)CCc2nc(Cc3ccc(NC(C)=O)cc3)no2)c1 | -7.14 | 35.6 | 47 |
| C#Cc1cccc(NC(=O)CCc2nc(Cc3ccc(NC(C)=O)cc3)no2)c1 | 61.31 | 84.9 | 11 |
| CC(=O)Nc1ccc(Cc2noc(CCC(=O)Nc3cccnc3)n2)cc1 | 80.95 | 87.7 | 9 |
| COc1ccccc1NC(=O)CCc1nc(Cc2ccc(NC(C)=O)cc2)no1 | 73.81 | 87.7 | 9 |
| CC(=O)Nc1ccc(Cc2noc(CCC(=O)NCc3ccccc3)n2)cc1 | -0.6 | 76.7 | 17 |
| COc1ccc(NC(=O)CCc2nc(Cc3ccc(NC(C)=O)cc3)no2)cc1F | 36.9 | 60.3 | 29 |
| CC(=O)Nc1ccc(Cc2noc(CCC(=O)Nc3cccc(C)c3)n2)cc1 | 67.26 | 16.4 | 61 |
| CC(=O)Nc1ccc(Cc2noc(CCC(=O)Nc3ccc(F)cc3)n2)cc1 | 67.86 | 64.4 | 26 |
| CC(=O)Nc1ccc(Cc2noc(CCC(=O)Nc3ccc(C(F)(F)F)cc3)n2)cc1 | 31.55 | 37 | 46 |
| COc1ccc(NC(=O)CCc2nc(Cc3ccc(NC(C)=O)cc3)no2)cc1OC | 80.36 | 95.9 | 3 |
| O=C([O-])Cc1ccccc1Nc1c(Cl)cccc1Cl.[Na+] [DICLOFENAC SODIUM] | 77.38 | 50.7 | 36 |
